FGF22 binding – binders of human FGF22 protein, primary screen, FGF22 synaptogenesis inhibitor project, biophysical, thermal shift, single point | actives 1.5% (n = 340,000) | activity (Tm shift, normalised), % at 9.99 µM | Fibroblast growth factor 22 (Homo sapiens), Q9HCT0 | recombinant FGF22 thermal shift, SYPRO orange fluorescence; percent of sucrose octasulfate shift, DMSO zero | AID 651658, 2012;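 active means mean Tm shift, scaled 0 neutral to 100 positive control, at about 1.3% or above, every replicate too, limit read from the data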
Target sequence (Q9HCT0 whole entry, looked up): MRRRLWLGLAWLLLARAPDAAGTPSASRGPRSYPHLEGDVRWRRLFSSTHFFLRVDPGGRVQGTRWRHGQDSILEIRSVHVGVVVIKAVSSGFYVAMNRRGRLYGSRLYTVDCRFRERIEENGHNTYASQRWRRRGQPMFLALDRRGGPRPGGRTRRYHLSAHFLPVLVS
FN deposition inh – inhibitors of fibronectin matrix deposition, primary screen, AH1F cells, Alexa488-fibronectin fluorescence, plate reader; AH1F fibroblasts, overnight; inhibition, % at 12.6 µM; actives 0.086% (n = 350,000); AID 743247, 2014;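 active means mean inhibition across replicates of 30% or more, regardless of how many single replicates reach that level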
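Test system: AH1F fibroblast monolayer depositing Alexa488-labelled fibronectin into matrix. Input: 10000 cells per well. Technique: fluorescence, ex 485 nm, em 525 nm. Buffer or medium: DMEM plus 2% serum, read in PBS. Timing: 1 h cell adhesion before compound, then overnight fibronectin incubation. Compound: single dose, pinned. Read-out basis: inhibition from reduced deposited-fibronectin fluorescence.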
Ecoli rRNA inh – reduced GFP signal of wild-type E. coli, primary screen, bacterial rRNA inhibitor project, GFP/RFP fluorescence, OD600, single point; E. coli WT GFP vs humanized-ribosome RFP mutants, 24 h; stronger effect = lower value; DMSO median 0, no signal -100; GFP signal change (wild-type ribosome), % (concentration not given with the values); actives 1.6% (n = 350,000);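 active means significant combined selectivity score with lowered wild-type GFP, culture density cut under 30%, mutant RFP and density less affected; inactive means any of these conditions unmet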
E-sel inducer – E-selectin induction in HUVECs, primary screen, imaging, HUVEC, immunofluorescence imaging, single point; P16581; normalized: neutral wells 0, TNF-alpha wells 100; activation, % at 7.58 µM; actives 0.37% (n = 260,000);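 active means mean E-selectin-positive cell signal at least 10% of the positive control, reached in at least 60% of replicates, without over 20% cell loss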
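Assay system: HUVEC, human umbilical vein endothelial cells / Amount: 3,000 HUVEC/well / Controls: TNF-alpha positive control, DMSO neutral control / Compound dosing: single concentration / Medium: EGM-2 over gelatin coat / Evaluation: percent E-selectin-positive cells / Signal: immunofluorescence imaging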
SIRT5 block – SIRT5 desuccinylase inhibitors, primary screen, biochemical, fluorescence imaging, single point, set 5; NAD-dependent protein deacylase sirtuin-5, mitochondrial (Homo sapiens), Q9NXA8; Purified SirT5, succinyl-peptide AMC, trypsin-coupled fluorescence; inhibition, % at 15 µM; actives 1.1% (n = 330,000); in the data active means inhibition above about 15%
Target sequence (Q9NXA8 whole entry, looked up): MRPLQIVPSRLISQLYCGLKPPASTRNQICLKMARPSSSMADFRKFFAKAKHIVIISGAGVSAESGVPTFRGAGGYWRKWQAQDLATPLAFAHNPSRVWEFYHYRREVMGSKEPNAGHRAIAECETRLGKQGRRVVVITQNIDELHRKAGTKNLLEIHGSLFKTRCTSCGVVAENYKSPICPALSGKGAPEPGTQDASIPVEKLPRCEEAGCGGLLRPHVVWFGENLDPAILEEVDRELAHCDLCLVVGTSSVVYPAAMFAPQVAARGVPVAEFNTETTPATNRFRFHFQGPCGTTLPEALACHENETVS
Statin myotox sup – suppressors of statin myotoxicity in C2C12 myotubes, primary screen, cell-based, single point, plate reader; C2C12 myotubes + simvastatin, ATP luminescence, 48 h; scaled: DMSO 0, geranylgeraniol control 100; rescue of ATP level, % at 7.49 µM; actives 0.78% (n = 330,000); AID 602340, 2012;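 active means mean ATP rescue above about 67%, or every replicate alone reaching that limit, limit read from the data, passing the limit was not always enough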;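 further: myotubes were challenged with 10 µM simvastatin during compound exposure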
A number is an active result; . = inactive; / = no result given. This is a sample that favours compounds with a hit; in the whole collection about 4% have one here.

SMILES	FGF22 binding	FN deposition inh	Ecoli rRNA inh	E-sel inducer	SIRT5 block	Statin myotox sup
O=C(Nc1cccc(C(=O)O)c1)/C(=C\c1ccco1)NC(=O)c1ccccc1Cl	.	.	.	/	.	.
COc1cc(C(=O)ON=C2C3CC4CC(C3)CC2C4)cc(OC)c1OC	.	/	-22	/	.	.
C[C@@H]1CN([C@H](C)CO)C(=O)Cc2cc(NC(=O)CCCCCC(=O)Nc3ccccc3N)ccc2O[C@H]1CN(C)Cc1ccc2c(c1)OCO2	.	/	.	.	/	.
CCN(C(=O)CSc1nnc(NCc2ccccc2)s1)C1CCS(=O)(=O)C1 (centres undefined)	42.9	.	.	/	.	.
CN(C)C(=O)C[C@H]1CC[C@H]2[C@H](COc3ccc(NC(=O)Nc4cccc(Cl)c4)cc3C(=O)N2C)O1	.	.	.	.	.	.
CC(=O)c1ccc(NS(=O)(=O)c2ccccc2)cc1	/	/	/	/	/	.
COc1ccc(N=Nc2c(C)n[nH]c2C)cc1	.	.	.	.	.	.
O=C(CCc1ccccc1)c1nnc(-c2ccccc2)o1	.	.	-23	.	.	/
COc1ccccc1S(=O)(=O)N[C@@H]1CC[C@H](CCNC(=O)C2CCOCC2)O[C@H]1CO	.	/	.	.	.	.
CCCNC(=O)Nc1ccc2c(c1)C(=O)N(C)C[C@@H](OC)[C@H](C)CN(Cc1ccncc1)[C@@H](C)CO2	/	.	.	.	/	.
O=C(Cc1ccccc1)N1CC[C@H]2[C@H](CO)Nc3ccc(-c4ccccc4)cc3[C@H]21	.	.	.	.	.	.
CO[C@H]1CN(C)C(=O)c2ccc(NC(=O)Nc3cccc(F)c3)cc2OC[C@H](C)N(C(C)=O)C[C@H]1C	.	.	.	.	.	.
C[C@H](CO)N1C[C@H](C)[C@H](CN(C)S(=O)(=O)c2ccccc2)OCCCC[C@H](C)Oc2ccc(NC(=O)C3CCCCC3)cc2C1=O	/	.	.	.	.	/
CCCNC(=O)Nc1ccc2c(c1)C(=O)N(C)C[C@H](OC)[C@H](C)CN(Cc1ccc(-c3ccccn3)cc1)[C@H](C)CO2	.	.	.	.	15.1	.
COc1cc(COC(C)=O)ccc1OC(C)=O	.	/	/	/	.	/
O=C(O)c1nn2c(C(F)(F)F)cc(-c3cccs3)nc2c1Cl	.	.	-19.7	.	.	/
CCN(CC)P(=O)(Nc1ccccc1Br)c1ccc(N(C)C)cc1NC(=O)c1ccco1 (centres undefined)	44	.	.	.	.	/
CC(=O)N1CCC2(CC1)C/C(=N\NC(=S)Nc1ccccc1C)c1cc(O)ccc1O2	.	.	.	.	20.8	.
C[C@H](CO)N1C[C@H](C)[C@@H](CN(C)Cc2ccc(C(=O)O)cc2)Oc2ccc(NC(=O)Nc3ccc(F)cc3)cc2CC1=O	.	/	.	38.1	.	.
O=C(C[C@@H]1CC[C@H]2[C@@H](COC[C@@H](O)CN2S(=O)(=O)c2ccc(Cl)cc2)O1)N[C@@H]1CCN(Cc2ccccc2)C1	.	.	.	.	.	.
CCCCn1c(N)c(N(CC(C)C)C(=O)CSCc2ccc(Cl)c(Cl)c2)c(=O)[nH]c1=O	.	.	.	.	17.2	.
CO[C@@H](CN(C)S(=O)(=O)c1ccccc1)[C@@H](C)CN(C(=O)Nc1ccccc1F)[C@@H](C)CO	.	.	.	.	.	.
COc1ccc(-c2nc3ccc(Br)cn3c2Cc2cccc(Cl)c2)cc1OC	.	.	-27.2	.	/	.
Cc1nn(CC(=O)NC2C(=O)N3C(C(=O)O)=C(CSc4nnnn4C)CSC23)cc1Br (centres undefined)	.	.	.	.	.	/
O/N=C\c1ccccc1Oc1ccc(F)cc1	.	.	-25	/	.	/
SMILES	FGF22 binding	FN deposition inh	Ecoli rRNA inh	E-sel inducer	SIRT5 block	Statin myotox sup
O=C(CN(C(=O)c1csnn1)c1cccc(F)c1)NCc1ccc2c(c1)OCO2	42.9	.	.	/	.	.
CC1CCCN(C(=O)COc2ccc3c(c2)OCO3)C1 (centres undefined)	.	.	.	.	.	/
C[C@@H]1CN([C@H](C)CO)C(=O)c2cc(NC(=O)c3ccccc3)ccc2O[C@@H](C)CCCCO[C@H]1CN(C)C(=O)Cc1ccccc1	.	.	.	/	.	/
C[C@@H]1CN([C@@H](C)CO)C(=O)c2cccc(NS(=O)(=O)c3cn(C)cn3)c2O[C@H]1CN(C)C(=O)Nc1ccc2c(c1)OCO2	.	/	.	283.4	.	.
O=C(Nc1cccc(Cl)c1N1CCOCC1)c1cc([N+](=O)[O-])ccc1N1CCOCC1	.	.	.	.	.	.
CC(C)CCn1c(=O)c2ccccc2n2c(CN3C(=O)NC4(CCC(C)CC4)C3=O)nnc12 (centres undefined)	/	.	/	/	/	93.0
C[C@H](CO)N1C[C@H](C)[C@H](CN(C)S(=O)(=O)c2ccc(Cl)cc2)OCCCC[C@H](C)Oc2ccc(NC(=O)c3ccccc3)cc2C1=O	.	/	.	.	.	/
Nc1n[nH]c2cc(=O)n(-c3cccc(C(F)(F)F)c3)nc12	43.4	.	.	.	.	.
CC(C)C#Cc1cnc2c(c1)C(=O)N([C@H](C)CO)C[C@H](C)[C@H](CN(C)C(=O)c1ccc3c(c1)OCO3)O2	.	.	.	.	.	.
CCN1C/C(=C/c2sccc2C)c2nc3ccccc3c(C(=O)O)c2C1	.	.	.	.	.	/
O=C(Cn1cnc2c(oc3ccccc32)c1=O)NCc1ccccc1	.	.	.	.	.	.
Cc1sc(N/N=C/c2ccco2)nc1-c1ccccc1	43.6	.	.	/	.	/
C/C(=N\NC(N)=S)c1cc(-c2ccccc2)c(-c2ccccc2)s1	.	.	.	.	.	108.1
COc1cccc(CSc2nnc(CSc3nc4nc(C)cc(C)n4n3)s2)c1	.	/	-29	/	.	.
CN(CC(=O)Nc1ccccc1Cl)C(=O)COC(=O)c1nc(Cl)c(Cl)c(Cl)c1Cl	.	.	-18	/	.	/
CC1=CC(C)(C)N=C(Nc2nc(C)c3cc(C)cc(C)c3n2)N1	.	.	.	/	.	.
CCN(CC)C(=O)c1sc(NC(=O)C(Sc2ccccc2)c2ccccc2)c(C(=O)OC(C)C)c1C (centres undefined)	/	/	/	/	/	101
COc1ccccc1C1CC(=O)Oc2cc(C)c(Br)c(C)c21 (centres undefined)	.	.	.	.	35	.
C/C(=N\NC(=O)c1cc(O)ccc1O)c1cccc(NC(=O)c2ccc(Cl)cc2)c1	.	/	-25.8	.	.	.
Cc1cc(/C=C(/C#N)C(=O)O)c(C)n1-c1cccc2ccccc12	.	.	.	.	.	.
CC(C)OC(=O)NCCOC(=O)Nc1ccccc1Cl	.	.	.	.	.	/
O=C1c2ccccc2C(c2nnnn2Cc2ccccc2)N1Cc1ccc2c(c1)OCO2 (centres undefined)	.	.	-27	.	.	/
O=C(CSc1nc2cc(Cl)ccc2s1)c1ccco1	.	/	-21	/	.	.

Source: PubChem BioAssay
